Source: ChEMBL document CHEMBL1128458, “Synthesis and anticonvulsant activity of enaminones. 3. Investigations on 4'-, 3'-, and 2'-substituted and polysubstituted anilino compounds, sodium channel binding studies, and toxicity evaluations” (J Med Chem, 1995)
Activity calls are given as the source filed them. The calls are words filed in the database; no cut-off is given here.

What was measured:
Mus musculus [1] = assay: Anticonvulsant activity was determined; 2 indicates at doses greater than 100 mg/kg in mice; assay type: functional
Outline: (§1)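 Phase I screen in CF1 mice: compound suspended in 0.5% aqueous methylcellulose, given ip at 30, 100 and 300 mg/kg; MES, scMet and rotorod toxicity read at 30 min and 4 h. Class 1 = activity at 100 mg/kg or less; 2 = activity above 100 mg/kg; 3 = none up to 300 mg/kg.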

Mus musculus [2] = assay: Anticonvulsant activity; 3 indicates no activity at doses up to and including 300 mg/kg in mice.; assay type: functional; outline: as §1
Mus musculus [3] = assay: Anticonvulsant activity was determined in mice; 1 indicates 100 mg/kg or less; assay type: functional; outline: as §1
[4] = biological target: Sodium channel alpha subunits; brain (Types I, II, III) (Rattus norvegicus, UniProt P04775+P04774+P08104); assay: Inhibition of [3H]BTX-B binding to neurotoxin site 2 of sodium channel of rat cerebral cortex synaptoneurosomes; assay type: tissue-based
Outline: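 Synaptoneurosomes from rat cerebral cortex were incubated with [3H]BTX-B (2.0 nM final) in HEPES, pH 7.4 at 25 °C, with 130 mM choline chloride, at 37 °C for 45 min. Reactions were stopped by rapid vacuum filtration onto glass fibre filters, and bound radioactivity was compared with control. IC50 was read from log concentration (10–800 µM) versus percent specific binding.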

Mus musculus [5] = species on record: Mus musculus; assay: Effective dose for anticonvulsant activity determined in mice using MES test procedure. (Phase II); assay type: functional
Rattus norvegicus [6] = assay: Anticonvulsant activity was determined; 3 indicates no activity at doses up to and including 300 mg/kg in rat; assay type: functional
Rattus norvegicus [7] = assay: Anticonvulsant activity was determined in rat; 1 indicates 100 mg/kg or less; assay type: functional
[8] = Toxic dose determined in rats using MES test procedure. (Phase VIA, parentheses value indicate 95% confidence limits); assay type: toxicity, organism-based; settings: rat, in vivo
Outline: (§2)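 Phase VIA oral dosing in male Sprague–Dawley rats; MES and scMet ED50 and TD50 in mg/kg, each read at the time of peak effect; range in parentheses.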

Rattus norvegicus [9] = species on record: Rattus norvegicus; assay: Protective index measured as the […].; assay type: functional
Rattus norvegicus [10] = species on record: Rattus norvegicus; assay: Effective dose for anticonvulsant activity determined in rats using MES test procedure. (Phase VIA, parentheses value indicate 95% confidence limits); assay type: functional; outline: as §2
Mus musculus [11] = assay: Effective dose for anticonvulsant activity determined in mice using subcutaneous Met test procedure. (Phase II); No protection; assay type: functional, organism-based
Rattus norvegicus [12] = assay: Effective dose for anticonvulsant activity determined in rats using subcutaneous Met test procedure. (Phase VIA); No protection; assay type: functional, organism-based
Rattus norvegicus [13] = species on record: Rattus norvegicus; assay: Effective dose for anticonvulsant activity determined in rats using MES test procedure. (Phase VIA); assay type: functional; outline: as §2
Mus musculus [14] = assay: Effective dose for anticonvulsant activity determined in mice using subcutaneous Met test procedure. (Phase II); Potentiates; assay type: functional, organism-based

COC(=O)[C@@H]1C(=O)C=C(Nc2ccccc2C#N)C[C@H]1C
Anticonvulsant activity (Mus musculus [1]): 2

CCOC(=O)[C@@H]1C(=O)C=C(Nc2ccccc2Cl)C[C@H]1C
Anticonvulsant activity (Mus musculus [2]): 3

CCOC(=O)[C@@H]1C(=O)C=C(Nc2cc(C)ccc2OC)C[C@H]1C
Anticonvulsant activity (Mus musculus [3]): 1

Nc1nnc(-c2cccc(Cl)c2Cl)c(N)n1 [LAMOTRIGINE]
IC50 [4]: 114 µM
ED50 (Mus musculus [5]): 2.6 mg/kg

CCOC(=O)[C@@H]1C(=O)C=C(Nc2cc(Cl)cc(Cl)c2)C[C@H]1C
Anticonvulsant activity (Mus musculus [2]): 3

CCOC(=O)[C@@H]1C(=O)C=C(NNc2ccccc2)C[C@H]1C
Anticonvulsant activity (Mus musculus [2]): 3
Anticonvulsant activity (Rattus norvegicus [6]): 3

CCc1ccccc1NC1=CC(=O)[C@@H](C(=O)OC)[C@H](C)C1
Anticonvulsant activity (Mus musculus [3]): 1

CCOC(=O)[C@@H]1C(=O)C=C(NC2CCCCC2)C[C@H]1C
Anticonvulsant activity (Rattus norvegicus [7]): 1
Anticonvulsant activity (Mus musculus [3]): 1

COC(=O)[C@@H]1C(=O)C=C(NC2CCCCC2)C[C@H]1C
Anticonvulsant activity (Mus musculus [2]): 3
Anticonvulsant activity (Rattus norvegicus [6]): 3

COC(=O)[C@@H]1C(=O)C=C(Nc2ccc(Cl)c(Cl)c2)C[C@H]1C
Anticonvulsant activity (Mus musculus [3]): 1

CCOC(=O)[C@@H]1C(=O)C=C(Nc2ccc(Cl)c(Cl)c2Cl)C[C@H]1C
Anticonvulsant activity (Mus musculus [1]): 2

COC(=O)[C@@H]1C(=O)C=C(Nc2ccccc2OC)C[C@H]1C
Anticonvulsant activity (Mus musculus [2]): 3

CCOC(=O)[C@@H]1C(=O)C=C(Nc2ccc(Cl)cn2)C[C@H]1C
Anticonvulsant activity (Rattus norvegicus [7]): 1
TD50 [8]: > 344 mg/kg
PI (Rattus norvegicus [9]): 28.4
Anticonvulsant activity (Mus musculus [3]): 1
ED50 (Rattus norvegicus [10]): 12.1 mg/kg

CCOC(=O)[C@@H]1C(=O)C=C(Nc2ccc(OC)c(Cl)c2)C[C@H]1C
Anticonvulsant activity (Mus musculus [2]): 3

CCOC(=O)[C@@H]1C(=O)C=C(Nc2ccc(Cl)c(Cl)c2)C[C@H]1C
Anticonvulsant activity (Mus musculus [1]): 2

O=C1NC(=O)C(c2ccccc2)(c2ccccc2)N1
ED50 (Mus musculus [11]): inactive
ED50 (Rattus norvegicus [12]): inactive

COC(=O)[C@@H]1C(=O)C=C(Nc2ccc(Cl)cc2Cl)C[C@H]1C
Anticonvulsant activity (Mus musculus [3]): 1

COC(=O)[C@@H]1C(=O)C=C(Nc2ccc(OC)c(Cl)c2)C[C@H]1C
Anticonvulsant activity (Mus musculus [2]): 3

CCOC(=O)[C@@H]1C(=O)C=C(Nc2cc(Cl)c(Cl)cc2Cl)C[C@H]1C
Anticonvulsant activity (Mus musculus [2]): 3

NC(=O)N1c2ccccc2C=Cc2ccccc21 [CARBAMAZEPINE]
ED50 (Rattus norvegicus [13]): 8.5 mg/kg
ED50 (Mus musculus [5]): 8.8 mg/kg
ED50 (Rattus norvegicus [12]): inactive
ED50 (Mus musculus [14]): Convulsant

COC(=O)[C@@H]1C(=O)C=C(Nc2cc(Cl)ccc2Cl)C[C@H]1C
Anticonvulsant activity (Mus musculus [3]): 1

CN1C(=O)CN=C(c2ccccc2)c2cc(Cl)ccc21 [DIAZEPAM]
IC50 [4]: 152 µM

COC(=O)[C@@H]1C(=O)C=C(Nc2ccccc2F)C[C@H]1C
Anticonvulsant activity (Mus musculus [1]): 2
